According to ChEMBL document CHEMBL4428127, “Discovery of 5-Phenyl-N-(pyridin-2-ylmethyl)-2-(pyrimidin-5-yl)quinazolin-4-amine as a Potent I Kur Inhibitor” (ACS Med Chem Lett, 2016):
Values belong to the compound of their own block, whether it stands above or below them.

Tests used:
[1] = biological target: T1, Potassium voltage-gated channel subfamily A member 5 (Homo sapiens, UniProt P22460); assay: Inhibition of human Kv1.5 transfected in mouse LTK cells; assay type: cell-based
[2] = biological target: T1, Potassium voltage-gated channel subfamily A member 5; assay: Inhibition of human Kv1.5 transfected in mouse LTK cells at 0.3 uM; assay type: cell-based
[3] = biological target: Voltage-gated inwardly rectifying potassium channel KCNH2 (Homo sapiens, UniProt Q12809); assay: Inhibition of human ERG expressed in HEK293 cells by thallium flux assay; assay type: cell-based
hERG (KCNH2) [4] = biological target: T2, hERG (KCNH2) (Homo sapiens, UniProt Q12809); assay: Inhibition of human ERG expressed in HEK293 cells at 0.3 uM by thallium flux assay; assay type: cell-based; conditions: HEK293 cells that express hERG
[5] = Clearance in Sprague-Dawley rat hemodynamic/VERP model at 2 mg/kg, iv; assay type: ADME, organism-based; conditions: in vivo
[6] = Volume of distribution at steady state in Sprague-Dawley rat hemodynamic/VERP model at 2 mg/kg, iv; assay type: ADME, organism-based; conditions: in vivo, read-out: Vdss
[7] = Half life in Sprague-Dawley rat hemodynamic/VERP model at 2 mg/kg, iv; assay type: ADME, organism-based; conditions: in vivo
[8] = Half life in Sprague-Dawley rat hemodynamic/VERP model at 5 mg/kg, po; assay type: ADME, organism-based; conditions: in vivo
[9] = Oral bioavailability in Sprague-Dawley rat hemodynamic/VERP model at 5 mg/kg; assay type: ADME, organism-based; conditions: in vivo
Rattus norvegicus = assay: Pro-arrhythmic activity in rat assessed as increase in ventricular effective refractory period at 10 mg/kg, iv as 10 mins infusion; assay type: ADME, organism-based; conditions: in vivo
How it was run: (§1)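 Rats fitted with a multielectrode catheter in the left ventricle to record ventricular effective refractory period. Dose 10 mg/kg i.v. infused over 10 min, n = 2. Percent VERP increase reported together with the plasma concentration reached.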

Oryctolagus cuniculus = assay: Increase in atrial effective refractory period in rabbit at 3 mg/kg, iv as 30 mins infusion measured at 20 mins; assay type: functional
How it was run: (§2)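 Anesthetized rabbits given 3 mg/kg i.v. in DMF vehicle, infused over 30 min, n = 3–4. Atrial ERP, VERP, QTc (Delta QTc cf), systolic and mean blood pressure, and heart rate recorded as change at 20 min. Plasma concentration sampled at the end of infusion.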

[10] = Plasma concentration in rabbit at 3 mg/kg, iv as 30 mins infusion; assay type: ADME, organism-based, Oryctolagus cuniculus; how it was run: as §2
[11] = Metabolic stability in rat liver microsomes assessed as parent compound remaining at 10 mins; assay type: ADME, Microsome; conditions: read-out: Stability
How it was run: (§3)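 Compound incubated with rat or mouse liver microsomes; percent parent remaining measured at 10 min.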

[12] = Metabolic stability in mouse liver microsomes assessed as parent compound remaining at 10 mins; assay type: ADME, Microsome; conditions: read-out: Stability; how it was run: as §3
Cytochrome P450 2C9 [13] = biological target: T3, Cytochrome P450 2C9 (Homo sapiens, UniProt P11712); assay: Inhibition of CYP2C9 (unknown origin) at 4 uM; assay type: ADME
Cytochrome P450 2C19 [14] = biological target: T4, Cytochrome P450 2C19 (Homo sapiens, UniProt P33261); assay: Inhibition of CYP2C19 (unknown origin) at 3 uM; assay type: ADME
[15] = Toxicity in Sprague-Dawley rat VEPR model assessed as seizures at plasma concentration of 7.7 uM administered at 10 mg/kg, iv; assay type: organism-based; conditions: in vivo
[16] = Toxicity in rabbit assessed as change in corrected QT time interval at 3 mg/kg as 30 mins infusion; assay type: organism-based, Oryctolagus cuniculus; conditions: in vivo, iv, 0.5 h; how it was run: as §2
[17] = Toxicity in rabbit assessed as change in systolic blood pressure at 3 mg/kg, iv as 30 mins infusion measured at 20 mins; assay type: organism-based, Oryctolagus cuniculus; conditions: in vivo; how it was run: as §2
[18] = Toxicity in rabbit assessed as change in mean blood pressure at 3 mg/kg, iv as 30 mins infusion measured at 20 mins; assay type: organism-based, Oryctolagus cuniculus; conditions: in vivo; how it was run: as §2
[19] = Toxicity in rabbit assessed as change in heart rate at 3 mg/kg, iv as 30 mins infusion measured at 20 mins; assay type: organism-based, Oryctolagus cuniculus; conditions: in vivo; how it was run: as §2
[20] = Plasma concentration in rat VERP model at 3 mg/kg, iv as 5 mins infusion measured 10 mins post dose; assay type: ADME, organism-based
How it was run: (§4)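 Rat VERP model, i.v. infusion over 5 min at 3 or 10 mg/kg. Plasma and brain concentrations measured 10 min after the end of infusion.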

[21] = Drug uptake in brain of rat VERP model at 3 mg/kg, iv as 5 mins infusion measured 10 mins post dose; assay type: ADME, organism-based; conditions: read-out: Drug uptake; how it was run: as §4
[22] = Plasma concentration in rat VERP model at 10 mg/kg, iv as 5 mins infusion measured 10 mins post dose; assay type: ADME, organism-based; how it was run: as §4
[23] = Drug uptake in brain of rat VERP model at 10 mg/kg, iv as 5 mins infusion measured 10 mins post dose; assay type: ADME, organism-based; conditions: read-out: Drug uptake; how it was run: as §4
hERG (KCNH2) [24] = biological target: T2, hERG (KCNH2); assay: Inhibition of human ERG expressed in HEK293 cells at 10 uM by thallium flux assay; assay type: cell-based; conditions: HEK293 cells that express hERG
Cytochrome P450 2C9 [25] = biological target: T3, Cytochrome P450 2C9; assay: Inhibition of CYP2C9 (unknown origin) at 1 uM; assay type: ADME
Cytochrome P450 2C19 [26] = biological target: T4, Cytochrome P450 2C19; assay: Inhibition of CYP2C19 (unknown origin) at 1 uM; assay type: ADME
[27] = Stability in rat liver microsomes; assay type: ADME, Microsome
[28] = Pro-arrhythmic activity in rat assessed as plasma concentration required to increase 98 +/- 3% ventricular effective refractory period at 10 mg/kg, iv as 10 mins infusion; assay type: ADME, organism-based; how it was run: as §1
hERG (KCNH2) [29] = biological target: T2, hERG (KCNH2); assay: Inhibition of human ERG expressed in HEK293 cells at 1 uM by thallium flux assay; assay type: cell-based; conditions: HEK293 cells that express hERG

Sequence of Voltage-gated inwardly rectifying potassium channel KCNH2 (Q12809 whole entry): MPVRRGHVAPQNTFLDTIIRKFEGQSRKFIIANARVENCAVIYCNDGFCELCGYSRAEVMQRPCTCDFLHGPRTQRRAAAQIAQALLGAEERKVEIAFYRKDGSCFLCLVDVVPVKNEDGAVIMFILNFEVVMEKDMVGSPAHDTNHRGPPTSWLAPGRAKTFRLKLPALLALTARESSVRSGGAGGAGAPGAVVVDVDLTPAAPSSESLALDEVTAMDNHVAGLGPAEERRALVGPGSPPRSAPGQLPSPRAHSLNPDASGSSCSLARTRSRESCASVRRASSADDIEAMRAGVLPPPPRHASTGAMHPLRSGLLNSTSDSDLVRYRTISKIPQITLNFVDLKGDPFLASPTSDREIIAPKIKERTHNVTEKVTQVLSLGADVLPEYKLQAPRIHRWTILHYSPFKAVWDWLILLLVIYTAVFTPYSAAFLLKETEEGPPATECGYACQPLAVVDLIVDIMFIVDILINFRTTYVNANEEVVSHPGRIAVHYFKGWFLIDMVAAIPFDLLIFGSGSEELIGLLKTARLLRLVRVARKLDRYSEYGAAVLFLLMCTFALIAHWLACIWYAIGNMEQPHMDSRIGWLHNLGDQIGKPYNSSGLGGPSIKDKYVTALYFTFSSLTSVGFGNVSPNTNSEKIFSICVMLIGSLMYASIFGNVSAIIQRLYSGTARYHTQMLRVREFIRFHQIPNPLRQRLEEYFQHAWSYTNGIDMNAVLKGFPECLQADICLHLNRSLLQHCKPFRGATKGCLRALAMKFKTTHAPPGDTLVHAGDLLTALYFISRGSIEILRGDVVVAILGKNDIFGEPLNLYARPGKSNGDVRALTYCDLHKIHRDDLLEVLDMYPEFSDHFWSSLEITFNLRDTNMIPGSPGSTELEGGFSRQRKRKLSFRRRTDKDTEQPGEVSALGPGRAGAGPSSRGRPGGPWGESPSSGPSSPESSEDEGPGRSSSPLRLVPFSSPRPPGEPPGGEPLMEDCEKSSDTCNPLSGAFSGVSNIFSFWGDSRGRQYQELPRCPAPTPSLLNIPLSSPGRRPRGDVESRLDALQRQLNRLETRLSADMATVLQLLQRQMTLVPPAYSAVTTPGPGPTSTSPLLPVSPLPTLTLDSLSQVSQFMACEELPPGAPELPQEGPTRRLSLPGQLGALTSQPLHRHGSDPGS
T2 sequence (Q12809 whole entry): as above
T1 sequence (P22460 whole entry): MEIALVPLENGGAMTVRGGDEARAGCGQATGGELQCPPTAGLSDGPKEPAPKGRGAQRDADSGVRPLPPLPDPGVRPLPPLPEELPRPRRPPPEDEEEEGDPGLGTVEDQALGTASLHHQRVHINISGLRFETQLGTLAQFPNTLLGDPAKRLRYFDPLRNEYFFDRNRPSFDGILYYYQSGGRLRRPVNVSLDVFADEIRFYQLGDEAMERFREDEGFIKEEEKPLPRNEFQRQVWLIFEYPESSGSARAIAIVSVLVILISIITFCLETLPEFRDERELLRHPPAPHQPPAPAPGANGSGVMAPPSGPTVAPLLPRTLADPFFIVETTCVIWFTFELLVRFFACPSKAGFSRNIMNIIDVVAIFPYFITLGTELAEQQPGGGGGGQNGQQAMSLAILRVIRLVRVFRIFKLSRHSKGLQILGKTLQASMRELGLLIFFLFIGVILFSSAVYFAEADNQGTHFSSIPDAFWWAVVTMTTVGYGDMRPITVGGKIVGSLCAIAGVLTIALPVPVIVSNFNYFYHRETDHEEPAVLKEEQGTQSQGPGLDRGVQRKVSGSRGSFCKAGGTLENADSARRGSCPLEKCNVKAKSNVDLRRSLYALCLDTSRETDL
T3 sequence (P11712 whole entry): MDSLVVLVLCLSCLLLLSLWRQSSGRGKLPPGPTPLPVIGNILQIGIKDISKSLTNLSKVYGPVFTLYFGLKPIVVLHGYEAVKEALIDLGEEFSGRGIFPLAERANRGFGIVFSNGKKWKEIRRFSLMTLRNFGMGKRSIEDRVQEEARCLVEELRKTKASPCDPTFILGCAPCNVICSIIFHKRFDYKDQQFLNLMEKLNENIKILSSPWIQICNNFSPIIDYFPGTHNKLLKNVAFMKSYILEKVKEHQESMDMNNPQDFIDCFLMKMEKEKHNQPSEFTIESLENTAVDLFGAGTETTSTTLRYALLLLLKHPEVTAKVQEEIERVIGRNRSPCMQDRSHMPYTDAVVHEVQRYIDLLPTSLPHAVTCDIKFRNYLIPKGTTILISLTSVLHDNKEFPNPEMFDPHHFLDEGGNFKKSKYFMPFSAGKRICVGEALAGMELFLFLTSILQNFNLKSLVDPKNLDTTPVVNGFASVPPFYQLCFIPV
T4 sequence (P33261 whole entry): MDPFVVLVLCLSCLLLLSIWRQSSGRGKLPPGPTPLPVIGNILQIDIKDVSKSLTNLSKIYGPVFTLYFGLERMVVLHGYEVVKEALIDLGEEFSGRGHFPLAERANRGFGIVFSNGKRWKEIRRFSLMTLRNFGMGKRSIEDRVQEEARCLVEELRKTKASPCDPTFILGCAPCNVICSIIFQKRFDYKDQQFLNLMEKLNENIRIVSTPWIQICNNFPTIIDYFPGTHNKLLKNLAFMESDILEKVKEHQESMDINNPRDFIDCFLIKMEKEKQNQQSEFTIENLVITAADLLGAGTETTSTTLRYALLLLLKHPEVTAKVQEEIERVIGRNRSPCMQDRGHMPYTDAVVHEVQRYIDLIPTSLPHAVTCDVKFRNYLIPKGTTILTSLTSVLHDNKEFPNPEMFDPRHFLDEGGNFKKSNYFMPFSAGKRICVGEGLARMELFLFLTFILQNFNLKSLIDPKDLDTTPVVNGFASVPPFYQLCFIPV

- IC50 [1]: 0.1 µM
SMILES: COc1ncc(-c2nc(NCc3ccccn3)c3c(-c4ccccc4)cccc3n2)cn1

- inhibition [2]: 14%
SMILES: Clc1nc(NCc2ccccn2)c2cc(-c3ccccc3)ccc2n1

- IC50 [1]: 0.05 µM
SMILES: N#Cc1nc(NCc2ccccn2)c2c(-c3ccccc3)cccc2n1
- IC50 [3]: > 80 µM

- IC50 [1]: 0.17 µM
SMILES: c1ccc(-c2cccc3nc(C4CC4)nc(NCc4ccccn4)c23)cc1

- IC50 [1]: 0.08 µM
SMILES: FC(F)(F)c1nc(NCc2ccccn2)c2c(-c3ccccc3)cccc2n1
- IC50 [3]: 10 µM

- inhibition [2]: 41%
SMILES: Cn1cncc1-c1nc(NCc2ccccn2)c2c(-c3ccccc3)cccc2n1
- IC50 [3]: 2.7 µM

- IC50 [1]: 0.11 µM
SMILES: O=c1ccc(-c2nc(NCc3ccccn3)c3c(-c4ccccc4)cccc3n2)c[nH]1
- inhibition at 0.3 µM (hERG (KCNH2) [4]): 91%

- IC50 [1]: 0.09 µM
- clearance [5]: 4.6 mL/min/kg
- Vd [6]: 5.2 L/kg
- half-life [7]: 15 h
- half-life [8]: 3.5 h
- bioavailability [9]: 6.3%
- concentration at 0.5 h [10]: 2.7 µM
- remaining at 10 min [11]: 58%
- remaining at 10 min [12]: 75%
- inhibition (INH) (Cytochrome P450 2C9 [13]): Active
- inhibition (INH) (Cytochrome P450 2C19 [14]): Active
- concentration at 10 min [20]: 3.1 µM
- concentration at 10 min [21]: 8.8 µM
- concentration at 10 min [22]: 7.7 µM
- concentration at 10 min [23]: 25 µM
SMILES: c1ccc(-c2cccc3nc(-c4cncnc4)nc(NCc4ccccn4)c23)cc1
- Activity (Rattus norvegicus): Non-Toxic
- Activity (Oryctolagus cuniculus): 21.4%
- Activity [15]: Non-Toxic
- Time [16]: 13 ms
- Activity [17]: -3.4%
- Activity [18]: -3.8%
- Activity [19]: -3.1%
- inhibition at 10 µM (hERG (KCNH2) [24]): 43%

- inhibition [2]: 9%
SMILES: Clc1nc(NCc2ccccn2)c2ccc(-c3ccccc3)cc2n1

- IC50 [1]: 0.06 µM
- remaining at 10 min [11]: 7%
- remaining at 10 min [12]: 22%
- inhibition (INH) (Cytochrome P450 2C9 [25]): Active
- inhibition (INH) (Cytochrome P450 2C19 [26]): Active
SMILES: c1ccc(-c2cccc3nc(-c4cccnc4)nc(NCc4ccccn4)c23)cc1

- inhibition [2]: 59%
SMILES: CN(C)c1nc(NCc2ccccn2)c2c(-c3ccccc3)cccc2n1
- IC50 [3]: 2.5 µM

- inhibition [2]: 9%
SMILES: Clc1nc(NCc2ccccn2)c2cccc(-c3ccccc3)c2n1

- IC50 [1]: 0.07 µM
- inhibition [2]: 86%
- Stability [27]: Unstable
- clearance [5]: 8.2 mL/min/kg
- Vd [6]: 2.3 L/kg
- half-life [7]: 7.3 h
- half-life [8]: 1.9 h
- bioavailability [9]: 10%
- concentration at 0.5 h [10]: 9.1 µM
SMILES: Clc1nc(NCc2ccccn2)c2c(-c3ccccc3)cccc2n1
- IC50 [3]: > 80 µM
- concentration at 10 min [28]: 26 µM
- Activity (Rattus norvegicus): 98%
- Activity (Oryctolagus cuniculus): 9%
- Activity [17]: 0.1%
- Activity [18]: -1%
- Activity [19]: -3.2%

- IC50 [1]: 0.25 µM
SMILES: Fc1ccc(-c2cccc3nc(-c4cncnc4)nc(NCc4ccccn4)c23)cc1

- inhibition [2]: 37%
SMILES: Fc1cccc(-c2cccc3nc(-c4cncnc4)nc(NCc4ccccn4)c23)c1

- IC50 [1]: 0.12 µM
SMILES: COc1cncc(-c2nc(NCc3ccccn3)c3c(-c4ccccc4)cccc3n2)c1

- IC50 [1]: 0.09 µM
SMILES: Cc1noc(C)c1-c1nc(NCc2ccccn2)c2c(-c3ccccc3)cccc2n1
- IC50 [3]: 3.1 µM

- inhibition [2]: 9%
SMILES: NC(=O)c1nc(NCc2ccccn2)c2c(-c3ccccc3)cccc2n1

- IC50 [1]: 0.15 µM
SMILES: FC(F)(F)c1ccc(-c2cccc3nc(-c4cncnc4)nc(NCc4ccccn4)c23)cc1

- inhibition [2]: 72%
SMILES: Cc1nc(NCc2ccccn2)c2c(-c3ccccc3)cccc2n1
- IC50 [3]: 4.6 µM

- inhibition [2]: 8%
SMILES: NC(=O)c1ccc(-c2cccc3nc(-c4cncnc4)nc(NCc4ccccn4)c23)cc1

- IC50 [1]: 0.05 µM
SMILES: c1ccc(-c2cccc3nc(-c4cncs4)nc(NCc4ccccn4)c23)cc1
- IC50 [3]: 6.2 µM

- inhibition [2]: 20%
SMILES: COCCNc1ncc(-c2nc(NCc3ccccn3)c3c(-c4ccccc4)cccc3n2)cn1

- IC50 [1]: 0.13 µM
SMILES: N#Cc1ccc(-c2nc(NCc3ccccn3)c3c(-c4ccccc4)cccc3n2)cn1
- inhibition at 1 µM (hERG (KCNH2) [29]): 51%

- IC50 [1]: 0.16 µM
SMILES: c1ccc(-c2cccc3nc(-c4cn[nH]c4)nc(NCc4ccccn4)c23)cc1
- inhibition at 1 µM (hERG (KCNH2) [29]): 88%

- inhibition [2]: 20%
SMILES: Cc1n[nH]c(C)c1-c1nc(NCc2ccccn2)c2c(-c3ccccc3)cccc2n1

- IC50 [1]: 0.04 µM
SMILES: c1ccc(-c2cccc3nc(-c4ccncc4)nc(NCc4ccccn4)c23)cc1
- IC50 [3]: 6.7 µM
